Measured values from PMC6921677 (ACS Omega, 2019).
Read-outs that look alike come from different tables or passages of the source.

How the values were obtained:
[1] = tested on: CAL-27 (oral cancer); assay: MTT cell cytotoxicity assay, CAL-27; assay type: cell-based; conditions: Homo sapiens, CAL-27, 48 h, read-out: CAL-27 IC50 ± S.D
How it was run: (§1)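 Cells maintained in high-glucose DMEM with 2 mM L-glutamine, 10% FBS and 1% antibiotics, passaged before 70% confluency. Seeded at 10 000/well, left overnight at 37 °C, washed, then exposed to a range of test compound concentrations for 48 h. MTT (0.5 mg/mL as added) for 4 h, formazan dissolved in DMSO, OD 570 nm. IC50 fitted from percent inhibition.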

[2] = tested on: NCI-H460 (lung cancer); assay: MTT cell cytotoxicity assay, NCI-H460; assay type: cell-based; conditions: Homo sapiens, NCI-H460, 48 h, read-out: NCI-H460 IC50 ± S.D
How it was run: as §1

[3] = tested on: NIH-3T3 (mouse normal fibroblast); assay: MTT cell cytotoxicity assay, NIH-3T3; assay type: cell-based; conditions: read-out: NIH-3T3 IC50 ± S.D
How it was run: as §1

[4] = tested on: K. pneumoniae (ATCC 13882); assay: crystal violet biofilm inhibition assay, K. pneumoniae; assay type: cell-based, Klebsiella pneumoniae; conditions: for K. pneumonia % inhibition ± S.D: biofilm inhibition at 250 μM; for K. pneumonia MBIC dose: biofilm inhibitory concentration, 24 h, crystal violet
How it was run: (§2)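 Strains cultured in tryptone soya broth or agar. Test compound twofold serially diluted (500–1 μM) in TSB and inoculated at 5 x 10^5 CFU/mL. Incubated 24 h at 37 °C. Medium discarded and wells washed with sterile water, then stained with 0.1% w/v crystal violet for 15 min. Washed and air-dried; bound dye taken up in 30% v/v acetic acid. A590 gave percent biofilm inhibition.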

[5] = tested on: E. coli (ATCC 25922); assay: crystal violet biofilm inhibition assay, E. coli; assay type: cell-based, Escherichia coli; conditions: for E. coli % Inhibition ± S.D: biofilm inhibition at 250 μM; for E. coli MBIC dose: biofilm inhibitory concentration, 24 h, crystal violet
How it was run: as §2

[6] = tested on: A. baumannii (ATCC 19606); assay: crystal violet biofilm inhibition assay, A. baumannii; assay type: cell-based, Acinetobacter baumannii; conditions: for A. baumannii MBIC dose: biofilm inhibitory concentration, 24 h, crystal violet
How it was run: as §2

[7] = tested on: S. aureus (NCTC 6571); assay: crystal violet biofilm inhibition assay, S. aureus; assay type: cell-based, Staphylococcus aureus; conditions: biofilm inhibition at 500 μM
How it was run: as §2

SMILES | IC50 [1] [µM] | IC50 [2] [µM] | IC50 ([3]; Mus musculus, NIH3T3, 48 h) [µM] | K. pneumonia % inhibition ± S.D [4] [%] | K. pneumonia MBIC dose [4] [µM] | E. coli % Inhibition ± S.D [5] [%] | E. coli MBIC dose [5] [µM] | A. baumannii % Inhibition ± S.D ([6]; biofilm inhibition at 250 μM) [%] | A. baumannii MBIC dose [6] [µM] | S. aureus % Inhibition ± S.D [7] | IC50 ([3]; MTT, 48 h treatment, normal mouse fibroblast) [µM] | A. baumannii % Inhibition ± S.D ([6]; biofilm inhibition at 125 μM) [%]
O=c1[nH]cc(F)c(=O)[nH]1 [5-fluorouracil] | 2.41 ± 0.89 | 4.54 ± 1.67 | > 100 | – | – | – | – | – | – | – | – | –
O.O.O.O.O=C([O-])Cc1ccccc1Nc1c(Cl)cccc1Cl.O=C([O-])Cc1ccccc1Nc1c(Cl)cccc1Cl.[K+].[K+].c1cnc2c(c1)ccc1cccnc12.c1cnc2c(c1)ccc1cccnc12 [Complex 2, [K2(phen)2(dcf)2(H2O)4]] | – | – | – | 77.26 ± 0.063 | 250 | 72 ± 0.091 | 250 | 86.158 ± 0.068 | 250 | –1.497 ± 0.288% | – | –
O.O.O=C([O-])Cc1ccccc1Nc1c(Cl)cccc1Cl.[Li+].c1cnc2c(c1)ccc1cccnc12 [Complex 3, [Li(phen)(H2O)2][dcf]] | – | – | – | 77.91 ± 0.062 | 250 | 76.22 ± 0.026 | 250 | – | 125 | 3.306 ± 0.166% | 135 ± 4.96 | 87.924 ± 0.073
